PMC2217202 (The Journal of General Physiology, 2000)
Where two headings read alike, the source gives them in different places.

How the values were obtained:
[1] = test system: AE1; format: cell-based, human; settings: at saturating concentrations of WW781, 150 mM Cl− inside and outside
[2] = target: T1, AE1 (band 3) protein in human red blood cells (Homo sapiens, UniProt P02730); assay: Inhibition of 36Cl exchange flux at 0°C after equilibration with WW781; format: cell-based; settings: for IC50: read-out: K eqW, 0°C, mean ± SEM
T1 sequence (P02730 1-911): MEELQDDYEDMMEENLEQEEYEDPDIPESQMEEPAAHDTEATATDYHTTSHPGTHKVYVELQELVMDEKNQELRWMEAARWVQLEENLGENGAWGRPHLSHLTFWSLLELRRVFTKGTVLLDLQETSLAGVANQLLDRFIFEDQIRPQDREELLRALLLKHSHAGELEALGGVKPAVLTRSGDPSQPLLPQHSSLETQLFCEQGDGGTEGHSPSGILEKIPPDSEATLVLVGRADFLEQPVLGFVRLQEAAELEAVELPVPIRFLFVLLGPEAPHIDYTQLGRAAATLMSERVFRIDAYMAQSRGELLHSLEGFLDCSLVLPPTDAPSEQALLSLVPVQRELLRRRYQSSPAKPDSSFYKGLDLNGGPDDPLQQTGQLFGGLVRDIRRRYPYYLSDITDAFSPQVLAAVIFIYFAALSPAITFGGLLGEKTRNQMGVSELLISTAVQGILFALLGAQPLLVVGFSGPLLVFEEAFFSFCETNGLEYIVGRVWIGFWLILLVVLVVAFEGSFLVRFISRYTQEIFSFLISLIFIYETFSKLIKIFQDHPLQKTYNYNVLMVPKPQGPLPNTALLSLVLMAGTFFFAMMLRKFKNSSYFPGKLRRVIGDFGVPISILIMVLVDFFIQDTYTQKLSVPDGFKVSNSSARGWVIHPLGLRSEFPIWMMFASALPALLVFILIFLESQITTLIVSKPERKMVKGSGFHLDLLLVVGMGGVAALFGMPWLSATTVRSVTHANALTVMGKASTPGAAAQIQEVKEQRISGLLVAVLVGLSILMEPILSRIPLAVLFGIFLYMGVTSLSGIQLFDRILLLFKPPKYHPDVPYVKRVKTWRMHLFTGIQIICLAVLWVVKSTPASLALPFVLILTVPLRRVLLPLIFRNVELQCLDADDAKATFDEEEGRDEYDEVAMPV
Procedure, shortened: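 Washed human RBCs (150 mM KCl, 20 mM HEPES, 24 mM sucrose, pH 6.9) at 0.25% hematocrit, internal Cl− set by nystatin, pretreated ≥2 min with test compound (1% ethanol), loaded with 36Cl (2-10 µCi/ml, 10 min, 0°C), then efflux into ice-cold medium with the same compound level. In 2 mM Cl− medium, no pretreatment and sampling began ≥4 min. Fit to single-site inhibition.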

[3] = test system: AE1; settings: cells with 150 mM Cl− inside and outside; ref Raha et al. 1993; cited from earlier work
[4] = target: T1, AE1 (band 3) protein in human red blood cells; assay: Inhibition of 36Cl exchange flux at 0°C after short exposure to WW781; format: cell-based; settings: for rate constant for 36Cl exchange, k: 0°C (control 0.0507); for IC50: read-out: K 1W, 0°C
Procedure, shortened: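 Human RBCs loaded with 36Cl (10 min, 0°C) without pretreatment, resuspended in ice-cold medium with test compound (0.25-1.5 µM, 1% ethanol); nystatin equalized Cl− for non-150 mM media, citrate-sucrose replacing Cl−. Rapid-filtration samples were taken mostly before 30 s, never after 45 s. k was the slope of ln(P∞−Pt) versus time. Dissociation constants came from nonlinear least-squares single-site fits and Dixon plots.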

[5] = test system: net Cl^− permeability, PCl; settings: ref Freedman and Novak 1983; cited from earlier work
[6] = test system: AE1; settings: ref Knauf et al. 1995; cited from earlier work

## CCCCN1C(=O)C(C=CC=CC=C2C(=O)N(c3ccc(S(=O)(=O)O)cc3)N=C2C)C(=O)N(CCCC)C1=O [WW781, [3-methyl-1-p-sulfophenyl-5-pyrazolone-(4)]-[1,3-dibutylbarbituric acid]-pentamethine oxonol]
[1]
  half-time for formation of complex 2: 33 s
[2]
  K 2/1W,ECl/K 2/1W,E: 0.12 − 0.15
[2]; Cl−-loaded forms
  K 2/1W,ECl: 1.8 − 2.2
[2]; Ei form
  K 2/1W,Ei: ≤34.
[2]; Eo form of AE1, from K 2/1W,Eo
  free energy difference ΔG^0 between complex 2 and complex 1: -1.82 kcal/mol
[2]; [Cli = o] 5 mM
  K 1W/K eqW: 15.5
[2]; [Cli = o] 150 mM
  K 1W/K eqW: 9.0
  IC50: 66 ± 12 nM
[2]; [Cli = o] 600 mM
  K 1W/K eqW: 3.8
  IC50: 143 ± 29 nM
[2]; [Cli] = 150, [Clo] = 2 mM
  K 1W/K eqW: 25.2
  IC50: 5.5 ± 0.3 nM
[2]; best-fit straight line, [Cli] = [Clo] (Fig. 10)
  slope of K eqW as a function of [Cl−]: 0.00016 ± 0.00004 μM/mM
[2]; both initial binding and equilibrium association
  preference for the Eo form of AE1 as compared with the Ei form: > 10 fold
[2]; equilibrium binding
  K eqW,Ei/K eqW,Eo: ≥12.
[2]; read-out: K eqW,EIi, mean ± SEM of two experiments
  Ki: 280 ± 70 nM
[2]; read-out: K eqW,Ei (minimum value), range over both estimates of K eqW,E
  Ki: 33 to 46 nM
[3]
  k W-AE1,W•AE1 (backward rate constant, complex 2 to complex 1): 0.15 min⁻¹
  k W•AE1,W-AE1 (forward rate constant for formation of complex 2): ~1.1 min⁻¹
[4]; 0.25 μM WW781, 150 mM Cl− medium
  rate constant for 36Cl exchange, k: 0.0389 s⁻¹
[4]; 0.5 μM WW781, 150 mM Cl− medium
  rate constant for 36Cl exchange, k: 0.0316 s⁻¹
[4]; 1 μM WW781, 150 mM Cl− medium
  rate constant for 36Cl exchange, k: 0.0274 s⁻¹
[4]; 1.5 μM WW781, 150 mM Cl− medium
  rate constant for 36Cl exchange, k: 0.0203 s⁻¹
[4]; initial binding
  K 1W,ECl/K 1W,E: 0.73 − 0.74
  K 1W,Ei/K 1W,Eo: 14.
[4]; [Cli = o] 20 mM, nystatin-treated cells
  IC50: 900 ± 210 nM
[4]; [Cli = o] 150 mM, mean ± SEM
  IC50: 590 ± 50 nM
[4]; [Cli = o] 600 mM, nystatin-treated cells, mean ± SEM
  IC50: 540 ± 100 nM
[4]; [Cli] = 150, [Clo] = 2 mM, mean ± SEM
  IC50: 140 ± 10 nM
[5]
  effect on net Cl− permeability, PCl: increase

## CCCCN1C(=O)C(=CC=CC=CC2C(=O)N(CCCC)C(=O)N(CCCC)C2=O)C(=O)N(CCCC)C1=O [diBA(5)C4, bis-(1,3-dibutylbarbituric acid)-pentamethine oxonol]
[6]
  inhibition of the transport system: most potent known inhibitor
